Assay results as given in ChEMBL document CHEMBL1148778, “Synthesis and characterization of nonsteroidal glucocorticoid receptor modulators for multiple myeloma” (J Med Chem, 2007).

Experiments:
[1] = molecular target: T1, Glucocorticoid receptor (Homo sapiens, UniProt P04150); test: Antagonist activity at human GR expressed in CV1 cells by GRE activation assay; format: functional, cell-based, CV-1
T1 sequence (P04150 whole entry): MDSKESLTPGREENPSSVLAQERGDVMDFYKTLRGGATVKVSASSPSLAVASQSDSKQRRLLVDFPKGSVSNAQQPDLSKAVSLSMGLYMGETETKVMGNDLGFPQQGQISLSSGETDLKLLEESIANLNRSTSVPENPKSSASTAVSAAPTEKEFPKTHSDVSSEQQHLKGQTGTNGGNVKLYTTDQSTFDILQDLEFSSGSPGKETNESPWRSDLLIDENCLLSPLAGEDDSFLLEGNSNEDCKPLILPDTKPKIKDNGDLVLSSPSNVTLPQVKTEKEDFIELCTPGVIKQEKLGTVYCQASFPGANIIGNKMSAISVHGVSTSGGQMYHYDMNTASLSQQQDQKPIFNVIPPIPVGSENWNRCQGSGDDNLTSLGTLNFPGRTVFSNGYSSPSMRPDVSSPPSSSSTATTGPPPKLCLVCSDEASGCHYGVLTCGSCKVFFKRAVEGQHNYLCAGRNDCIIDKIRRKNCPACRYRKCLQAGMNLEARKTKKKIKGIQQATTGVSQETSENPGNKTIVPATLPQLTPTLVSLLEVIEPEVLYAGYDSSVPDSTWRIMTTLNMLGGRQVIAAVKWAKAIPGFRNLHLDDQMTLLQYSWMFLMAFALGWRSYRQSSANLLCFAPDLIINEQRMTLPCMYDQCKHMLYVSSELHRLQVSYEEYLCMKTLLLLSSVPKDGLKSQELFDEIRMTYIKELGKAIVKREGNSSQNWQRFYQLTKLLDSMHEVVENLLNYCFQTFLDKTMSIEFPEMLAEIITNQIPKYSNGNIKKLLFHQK

[2] = tested on: RPMI-8226; test: Antiproliferative activity against human RPMI8226 cells after 4 days relative to Dexamethasone; format: functional
[3] = molecular target: T1, Glucocorticoid receptor; test: Agonist activity at human GR expressed in CV1 cells by GRE activation assay; format: functional, cell-based, CV-1
[4] = tested on: RPMI-8226; test: Antiproliferative activity against human RPMI8226 cells after 4 days; format: functional, cell-based; conditions: RPMI-8226, 96 h
[5] = molecular target: T1, Glucocorticoid receptor; test: Activity at human GR expressed in NHDFneo cells assessed as inhibition of IL-6 production; format: cell-based
[6] = molecular target: T2, Progesterone receptor (Homo sapiens, UniProt P06401); test: Binding affinity to PR
T2 sequence (P06401 whole entry): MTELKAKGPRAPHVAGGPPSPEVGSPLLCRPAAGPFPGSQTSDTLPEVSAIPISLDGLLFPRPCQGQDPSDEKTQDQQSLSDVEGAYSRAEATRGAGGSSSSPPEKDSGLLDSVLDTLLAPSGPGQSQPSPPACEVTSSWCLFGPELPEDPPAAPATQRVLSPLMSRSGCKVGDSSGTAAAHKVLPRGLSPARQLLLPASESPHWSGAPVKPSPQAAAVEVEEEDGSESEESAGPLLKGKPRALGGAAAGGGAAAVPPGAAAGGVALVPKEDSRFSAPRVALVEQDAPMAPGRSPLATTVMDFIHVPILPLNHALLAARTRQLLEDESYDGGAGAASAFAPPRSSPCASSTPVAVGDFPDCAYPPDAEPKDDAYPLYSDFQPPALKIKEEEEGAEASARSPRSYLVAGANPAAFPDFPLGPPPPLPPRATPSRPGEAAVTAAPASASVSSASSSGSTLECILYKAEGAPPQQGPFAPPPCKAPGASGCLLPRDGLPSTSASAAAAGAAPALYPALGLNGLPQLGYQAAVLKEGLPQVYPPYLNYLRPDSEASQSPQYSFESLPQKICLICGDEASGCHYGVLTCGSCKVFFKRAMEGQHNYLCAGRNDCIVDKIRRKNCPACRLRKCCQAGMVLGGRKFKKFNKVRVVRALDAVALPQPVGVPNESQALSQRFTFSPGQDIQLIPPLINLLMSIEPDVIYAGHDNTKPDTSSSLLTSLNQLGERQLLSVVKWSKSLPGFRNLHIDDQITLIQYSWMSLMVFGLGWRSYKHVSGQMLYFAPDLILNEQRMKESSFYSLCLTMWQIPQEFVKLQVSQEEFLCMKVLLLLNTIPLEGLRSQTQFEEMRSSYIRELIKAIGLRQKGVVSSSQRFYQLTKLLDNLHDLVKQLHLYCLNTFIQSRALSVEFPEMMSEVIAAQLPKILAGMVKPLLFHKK
Outline: (§1)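 Competitive binding assays on PR and MR. Values are means of at least three separate experiments, each with triplicate determinations, ± SEM. A value without SEM comes from a single determination.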

[7] = molecular target: T1, Glucocorticoid receptor; test: Binding affinity to GR
[8] = molecular target: T3, Androgen receptor (Homo sapiens, UniProt P10275); test: Binding affinity to AR
T3 sequence (P10275 whole entry): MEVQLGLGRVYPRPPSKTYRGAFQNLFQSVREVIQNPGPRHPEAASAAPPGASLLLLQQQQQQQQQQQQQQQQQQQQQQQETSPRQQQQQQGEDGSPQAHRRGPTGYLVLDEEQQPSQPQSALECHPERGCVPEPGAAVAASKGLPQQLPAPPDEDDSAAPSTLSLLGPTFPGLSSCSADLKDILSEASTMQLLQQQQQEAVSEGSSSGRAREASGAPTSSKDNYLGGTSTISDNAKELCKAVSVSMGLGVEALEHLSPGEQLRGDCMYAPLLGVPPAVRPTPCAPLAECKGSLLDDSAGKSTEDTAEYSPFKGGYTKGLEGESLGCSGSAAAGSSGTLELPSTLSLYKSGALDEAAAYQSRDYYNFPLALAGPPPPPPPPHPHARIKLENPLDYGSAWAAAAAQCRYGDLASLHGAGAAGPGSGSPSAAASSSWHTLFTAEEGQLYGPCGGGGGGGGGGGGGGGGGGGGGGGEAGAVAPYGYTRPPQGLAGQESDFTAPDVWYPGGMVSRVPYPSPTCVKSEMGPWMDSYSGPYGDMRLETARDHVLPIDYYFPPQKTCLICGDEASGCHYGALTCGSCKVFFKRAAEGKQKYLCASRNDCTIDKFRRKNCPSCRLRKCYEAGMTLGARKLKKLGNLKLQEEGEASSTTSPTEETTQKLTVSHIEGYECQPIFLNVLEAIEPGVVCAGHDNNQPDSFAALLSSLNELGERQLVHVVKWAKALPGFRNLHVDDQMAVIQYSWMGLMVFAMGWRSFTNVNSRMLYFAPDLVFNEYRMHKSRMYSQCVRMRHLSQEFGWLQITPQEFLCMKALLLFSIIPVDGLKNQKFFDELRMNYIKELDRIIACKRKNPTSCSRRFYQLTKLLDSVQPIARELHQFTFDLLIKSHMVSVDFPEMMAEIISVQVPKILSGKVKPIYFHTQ

[9] = molecular target: T4, Mineralocorticoid receptor (Homo sapiens, UniProt P08235); test: Binding affinity to MR; outline: as §1
T4 sequence (P08235 whole entry): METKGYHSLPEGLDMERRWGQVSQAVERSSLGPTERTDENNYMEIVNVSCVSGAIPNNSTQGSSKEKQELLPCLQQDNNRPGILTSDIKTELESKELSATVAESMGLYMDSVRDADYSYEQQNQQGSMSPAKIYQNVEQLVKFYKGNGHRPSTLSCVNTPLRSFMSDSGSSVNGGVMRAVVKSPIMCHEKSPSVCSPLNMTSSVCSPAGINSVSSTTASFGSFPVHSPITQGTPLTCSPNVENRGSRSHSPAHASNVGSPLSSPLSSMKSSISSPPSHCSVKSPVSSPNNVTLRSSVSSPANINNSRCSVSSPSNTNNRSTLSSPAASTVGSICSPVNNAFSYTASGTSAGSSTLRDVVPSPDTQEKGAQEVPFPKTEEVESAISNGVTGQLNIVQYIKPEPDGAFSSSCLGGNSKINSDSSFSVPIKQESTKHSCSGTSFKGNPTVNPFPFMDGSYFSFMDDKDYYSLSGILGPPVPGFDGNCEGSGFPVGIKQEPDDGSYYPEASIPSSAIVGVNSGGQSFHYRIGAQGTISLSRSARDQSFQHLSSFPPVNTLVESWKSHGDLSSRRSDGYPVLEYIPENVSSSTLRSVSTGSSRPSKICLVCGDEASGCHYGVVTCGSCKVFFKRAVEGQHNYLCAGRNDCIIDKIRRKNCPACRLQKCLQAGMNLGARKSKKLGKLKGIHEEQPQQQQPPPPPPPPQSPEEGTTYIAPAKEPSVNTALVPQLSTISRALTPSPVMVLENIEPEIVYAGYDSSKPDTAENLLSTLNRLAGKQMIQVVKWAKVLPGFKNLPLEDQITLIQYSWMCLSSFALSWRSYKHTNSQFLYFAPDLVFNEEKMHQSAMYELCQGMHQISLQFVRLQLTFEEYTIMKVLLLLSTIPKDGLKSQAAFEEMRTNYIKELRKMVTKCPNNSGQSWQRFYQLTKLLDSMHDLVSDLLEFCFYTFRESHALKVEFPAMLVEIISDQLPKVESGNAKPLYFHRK

[10] = tested on: RPMI-8226; test: Inhibition of tumor growth in human RPMI8226 cells xenografted nude mouse at 10 mg/kg, po after 4 weeks relative to Dexamethasone; format: functional
[11] = tested on: RPMI-8226; test: Inhibition of tumor growth in human RPMI8226 cells xenografted nude mouse at 30 mg/kg, po after 4 weeks relative to Dexamethasone; format: functional
[12] = tested on: RPMI-8226; test: Inhibition of tumor growth in human RPMI8226 cells xenografted nude mouse at 3 mg/kg, po after 4 weeks relative to Dexamethasone; format: functional

Question: `COc1c(O)ccc2c1-c1ccc3c(c1/C(=C/c1sccc1C(=O)C1CCCCC1)O2)C(C)=CC(C)(C)N3` was tested. Which EC50 [1] did it give?
Answer: 0.4 nM

Question: With `COc1c(O)ccc2c1-c1ccc3c(c1/C(=C/c1sccc1COCCO)O2)C(C)=CC(C)(C)N3` as the molecule, how does the Efficacy [2] read?
Answer: 98%

Question: What about the EC50 [3] of the same molecule?
Answer: 1.6 nM

Question: What about the IC50 [4] of the same molecule?
Answer: 22 nM

Question: What about the IC50 [5] of the same molecule?
Answer: 1 nM

Question: Which EC50 [1] does the source give for `COc1c(O)ccc2c1-c1ccc3c(c1/C(=C/c1sccc1C(O)C(F)(F)F)O2)C(C)=CC(C)(C)N3` (racemic) here?
Answer: 0.3 nM

Question: What about the Ki [6] of the same molecule?
Answer: 1780 nM

Question: And the Ki [7]?
Answer: 1.4 nM

Question: What about the Ki [8] of the same molecule?
Answer: 1900 nM

Question: What about the Ki [9] of the same molecule?
Answer: 670 nM

Question: And the Efficacy [10]?
Answer: 89%

Question: And the Efficacy [11]?
Answer: 97%

Question: And the Efficacy [12]?
Answer: 52%

Question: What does the source list for `COc1c(O)ccc2c1-c1ccc3c(c1/C(=C/c1sccc1CNCC(F)(F)F)O2)C(C)=CC(C)(C)N3`?
Answer: Efficacy [2]: 96%; EC50 [3]: 0.5 nM; IC50 [4]: 18 nM; IC50 [5]: 0.9 nM

Question: For `COc1c(O)ccc2c1-c1ccc3c(c1/C(=C/c1sccc1C#N)O2)C(C)=CC(C)(C)N3`, which Efficacy [2] is on record?
Answer: 87%

Question: What about the EC50 [3] of the same molecule?
Answer: 0.2 nM

Question: What about the IC50 [4] of the same molecule?
Answer: 14 nM

Question: And the IC50 [5]?
Answer: 0.8 nM

Question: With `COc1c(O)ccc2c1-c1ccc3c(c1/C(=C/c1sccc1C(O)C(F)(F)F)O2)C(C)=CC(C)(C)N3` (stereo in doubt; (-)-15) as the molecule, how does the EC50 [1] read?
Answer: 1.4 nM

Question: With `COc1c(O)ccc2c1-c1ccc3c(c1/C(=C/c1sccc1C(C)O)O2)C(C)=CC(C)(C)N3` (racemic) as the molecule, how does the EC50 [1] read?
Answer: 1.3 nM

Question: What about the Ki [6] of the same molecule?
Answer: 2290 nM

Question: What about the Ki [7] of the same molecule?
Answer: 1.2 nM

Question: What about the Ki [8] of the same molecule?
Answer: 1530 nM

Question: What about the Ki [9] of the same molecule?
Answer: 410 nM

Question: `CCO/N=C(\C)c1ccsc1/C=C1\Oc2ccc(O)c(OC)c2-c2ccc3c(c21)C(C)=CC(C)(C)N3` was tested. Which EC50 [1] did it give?
Answer: 1.9 nM

Question: What about the Efficacy [2] of the same molecule?
Answer: 98%

Question: What about the EC50 [3] of the same molecule?
Answer: 0.4 nM

Question: What about the IC50 [4] of the same molecule?
Answer: 16 nM

Question: What about the IC50 [5] of the same molecule?
Answer: 0.5 nM
